Experiment [1] in a line: Cytotoxicity against RSV long infected human Hep2 cells after 3 days. The class given is cell-based. Conditions: HEp-2, 72 h.
Experiment [2] relates to Respiratory syncytial virus. Briefly: Antiviral activity against RSV long infected in human Hep2 cells assessed as virus-induced cytopathic effect after 3 days. Conditions: HEp-2, 72 h. The class given is functional, organism-based. For orientation: Damage to the host cells serves as the signal in cytopathic effect assays.
Experiment [3] is described as follows: Selectivity index, ratio of EC50 for RSV long by cytopathic effect over IC50 for human Hep2 cells. The class given is functional, HEp-2.
Experiment [4] in a line: Cytotoxicity against mCMV RM-461 infected human Hep2 cells after 3 days. It is filed as cell-based. Conditions: HEp-2, 72 h.
Experiment [5] can be described thus: Selectivity index, ratio of EC50 for mCMV RM461 by cytopathic effect over IC50 for human Hep2 cells. The class given is functional, HEp-2.
A short description of experiment [6]: Cytotoxicity against VZV 3CV-1 infected human Hep2 cells after 3 days. It is filed as cell-based. Conditions: HEp-2, 72 h.
The subject of another experiment is Human alphaherpesvirus 3. In words: Antiviral activity against VZV 3CV-1 infected in human Hep2 cells after 3 days by plaque neutralization assay. Conditions: Human alphaherpesvirus 3, HEp-2, 72 h. The class given is functional, organism-based.
The test system of the next experiment is Murine cytomegalovirus. Briefly: Antiviral activity against mCMV RM461 infected in human Hep2 cells assessed as virus-induced cytopathic effect after 3 days. Conditions: HEp-2, 72 h.
Experiment [7] is described as follows: Selectivity index, […] for human Hep2 cells administered 3 hrs after infection. It is filed as functional, HEp-2. The method, boiled down: (§1)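 RSV (Long, CPE) in Hep-2 cells, seeded the day before at 10 000 cells/well in high-glucose DMEM with 2% or 10% heat-inactivated FBS. Virus (3000 PFU) or medium alone was adsorbed for 3 h at 37 °C, then 3-fold dilutions were added (eight concentrations, 830-0.38 or […] final). Incubation was 3 days at 37 °C, then neutral red stain. EC50 and IC50 were in µg/mL; SI = IC50/EC50.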

Experiment [8] can be described thus: Cytotoxicity against HSV2 infected human Hep2 cells after 3 days. It is filed as cell-based. Conditions: HEp-2, 72 h.
Experiment [9] deals with Respiratory syncytial virus. Briefly: Antiviral activity against RSV infected in human Hep2 cells assessed as virus-induced cytopathic effect administered 3 hrs postinfection. Conditions: HEp-2, 3 h. It is filed as functional, organism-based. The procedure, abridged:
as §1

The nature of experiment [10]: Cytotoxicity against human Hep2 cells administered 3 hrs postinfection. The class given is cell-based. Conditions: HEp-2, 3 h. The procedure, abridged:
as §1

The nature of experiment [11]: Cytotoxicity against HSV1 infected human Hep2 cells after 3 days. It is filed as cell-based. Conditions: HEp-2, 72 h.
The nature of experiment [12]: Selectivity index, ratio of EC50 for HSV2 by cytopathic effect over IC50 for human Hep2 cells. It is filed as functional, HEp-2.
For a further experiment, the system named is Human alphaherpesvirus 2. Briefly: Antiviral activity against HSV2 infected in human Hep2 cells assessed as virus-induced cytopathic effect after 3 days. It is filed as functional, organism-based. Conditions: Human alphaherpesvirus 2, HEp-2, 72 h.
In another experiment the test system is Human alphaherpesvirus 1. In words: Antiviral activity against HSV1 infected in human Hep2 cells assessed as virus-induced cytopathic effect after 3 days. The class given is functional, organism-based. Conditions: Human alphaherpesvirus 1, HEp-2, 72 h.
A short description of experiment [13]: Selectivity index, ratio of EC50 for HSV1 by cytopathic effect over IC50 for human Hep2 cells. The class given is functional, HEp-2.
In experiment [14] the test system is Respiratory syncytial virus. In words: Antiviral activity against RSV A-2 infected in human Hep2 cells after 3 days by plaque neutralization assay. The class given is functional, organism-based. Conditions: HEp-2, 72 h.
Experiment [15] is described as follows: Cytotoxicity against RSV A-2 infected human Hep2 cells after 3 days. The class given is cell-based. Conditions: HEp-2, 72 h.
The nature of experiment [16]: Selectivity index, […] for human Hep2 cells. The class given is functional, HEp-2.

Molecules are shown by their SMILES. ≈ marks a conversion by molar mass, not a printed value.

The IC50 is the midpoint of a concentration-inhibition curve. What is called EC50 is the concentration giving half of the maximal effect. For `CC(=O)O[C@@H]1[C@@H](OC(C)=O)[C@H](C)O[C@@H](O[C@@H]2[C@@H](OC(C)=O)[C@H](OCCc3ccc(O)c(O)c3)O[C@H](COC(=O)/C=C/c3ccc(O)c(O)c3)[C@H]2OC(C)=O)[C@@H]1OC(C)=O`, the IC50 in [1] (read-out: IC50) was 15.9 µg/mL (≈ 19 µM). In addition, in experiment [2], the EC50 stood at 1.93 µg/mL (≈ 2.31 µM). The “Ratio IC50/EC50” value in experiment [3] is given as 8.2.
With `Nc1nc2c(ncn2COC(CO)CO)c(=O)[nH]1` [GANCICLOVIR], the IC50 was above 100 µg/mL in experiment [4] and 840 µg/mL (≈ 3290 µM) in experiment [6]. Also, the “Ratio IC50/EC50” value in [5] is reported as above 20. The EC50 is 26.7 µg/mL (≈ 105 µM) in the experiment on Human alphaherpesvirus 3 and 5 µg/mL (≈ 19.6 µM) in the experiment with Murine cytomegalovirus.
As to `CC(=O)OC[C@H]1O[C@@H](OCCc2ccc(O)c(O)c2)[C@H](OC(C)=O)[C@@H](O[C@@H]2O[C@@H](C)[C@H](OC(C)=O)[C@@H](OC(C)=O)[C@H]2OC(C)=O)[C@@H]1OC(=O)/C=C/c1ccc(O)c(O)c1`, the IC50 in [1] (read-out: IC50) worked out at 26.2 µg/mL (≈ 31.4 µM). In addition, the EC50 in experiment [2] turned out to be 5.87 µg/mL (≈ 7.03 µM). Further, the “Ratio IC50/EC50” value in [3] is on record as 4.4.
`C[C@@H]1O[C@@H](O[C@H]2[C@H](O)[C@@H](COC(=O)/C=C/c3ccc(O)c(O)c3)O[C@@H](OCCc3ccc(O)c(O)c3)[C@@H]2O[C@@H]2OC[C@](O)(CO)[C@@H]2O)[C@H](O)[C@H](O)[C@H]1O` [LUTEOSIDE B]: the “Ratio IC50/EC50” value in [7] was 780; in experiment [3], above 19. Moreover, the IC50 in experiment [8] was 90 µg/mL (≈ 119 µM); in experiment [1] (read-out: IC50), above 67 µg/mL; in experiment [10], 180 µg/mL (≈ 238 µM); in [11], 93 µg/mL (≈ 123 µM). For the same compound, the EC50 in [9] was determined as 0.23 µg/mL (≈ 0.304 µM); in experiment [2] it was 3.4 µg/mL (≈ 4.49 µM).
Consider `Nc1nc2c(ncn2COCCO)c(=O)[nH]1` [ACYCLOVIR], for which the IC50 in experiment [8] was above 10 µg/mL; in experiment [11] it was above 67 µg/mL. Moreover, the “Ratio IC50/EC50” value in experiment [12] was above 4.3; in experiment [13] it was above 250. Further, the EC50 worked out at 2.3 µg/mL (≈ 10.2 µM) with Human alphaherpesvirus 2 and 0.26 µg/mL (≈ 1.15 µM) with Human alphaherpesvirus 1.
With `COc1cc(/C=C/C(=O)OC[C@H]2O[C@@H](OCCc3ccc(O)c(O)c3)[C@H](O[C@@H]3OC[C@](O)(CO)[C@@H]3O)[C@@H](O[C@@H]3O[C@@H](C)[C@H](O)[C@@H](O)[C@H]3O)[C@@H]2O)ccc1O` [LUTEOSIDE C], the “Ratio IC50/EC50” value is above 28 in experiment [7] and 12 in experiment [3]. In addition, the values for the concentration for a half-maximal effect (EC50) in experiment [9] and in [2] were 12 µg/mL (≈ 15.6 µM) and 15.5 µg/mL (≈ 20.1 µM), respectively. For the same compound, the IC50 in experiment [1] (read-out: IC50) was 189 µg/mL (≈ 245 µM); in experiment [10], above 330 µg/mL.
As to `CC(=O)OC[C@H]1O[C@@H](OCCc2ccc(O)c(O)c2)[C@H](O[C@@H]2OC[C@](O)(CO)[C@@H]2O)[C@@H](O[C@@H]2O[C@@H](C)[C@H](O)[C@@H](O)[C@H]2O)[C@@H]1OC(=O)/C=C/c1ccc(O)c(O)c1` [LUTEOSIDE A], the results for the “Ratio IC50/EC50” value in experiment [7] and in experiment [3] were 16 and 89, respectively. For the same compound, the EC50 in [9] was 11 µg/mL (≈ 13.8 µM); in [2], 0.87 µg/mL (≈ 1.09 µM). The concentration for half-maximal inhibition (IC50) was 77 µg/mL (≈ 96.4 µM) in [1] (read-out: IC50) and 180 µg/mL (≈ 225 µM) in [10].
In the case of `C[C@@H]1O[C@@H](O[C@@H]2[C@@H](O)[C@H](OCCc3ccc(O)c(O)c3)O[C@H](CO)[C@H]2OC(=O)/C=C/c2ccc(O)c(O)c2)[C@H](O)[C@H](O)[C@H]1O` [ACETOSIDE], the IC50 was 44 µg/mL (≈ 70.4 µM) in experiment [4], 71 µg/mL (≈ 114 µM) in experiment [8], 76.9 µg/mL (≈ 123 µM) in experiment [1] and 108 µg/mL (≈ 173 µM) in experiment [10]. The results for the EC50 in experiment [14], in experiment [9] and in experiment [2] were 9.7 µg/mL (≈ 15.5 µM), 0.26 µg/mL (≈ 0.416 µM) and 0.8 µg/mL (≈ 1.28 µM), respectively. Moreover, the “Ratio IC50/EC50” value in experiment [7] is 415; in [3], 85.
On to `NC(=O)c1ncn([C@@H]2O[C@H](CO)[C@@H](O)[C@H]2O)n1` [RIBAVIRIN], for which the EC50 was 2.2 µg/mL (≈ 9.01 µM) in experiment [14], 2.3 µg/mL (≈ 9.42 µM) in experiment [9] and 1.8 µg/mL (≈ 7.37 µM) in experiment [2]. The figures for the IC50 in experiment [15], in experiment [1] (read-out: IC50) and in [10] were 25 µg/mL (≈ 102 µM), 35 µg/mL (≈ 143 µM) and 25 µg/mL (≈ 102 µM), respectively. In addition, the “Ratio IC50/EC50” value in experiment [7] is listed as 10.8; in [16] it was 11; in experiment [3] it was 19.
On to `C[C@@H]1O[C@@H](O[C@@H]2[C@@H](O)[C@H](OCCc3ccc(O)c(O)c3)O[C@H](COC(=O)/C=C/c3ccc(O)c(O)c3)[C@H]2O)[C@H](O)[C@H](O)[C@H]1O` [ISOACTEOSIDE], for which the IC50 turned out to be 89 µg/mL (≈ 142 µM) in experiment [4]; 27 µg/mL (≈ 43.2 µM) in [8]; 75 µg/mL (≈ 120 µM) in experiment [6]; 51.4 µg/mL (≈ 82.3 µM) in experiment [1] (read-out: IC50); 125 µg/mL (≈ 200 µM) in experiment [10]; 30 µg/mL (≈ 48 µM) in [11]. Also, the values for the EC50 in experiment [14], in experiment [9] and in experiment [2] were 1.1 µg/mL (≈ 1.76 µM), 0.17 µg/mL (≈ 0.272 µM) and 0.62 µg/mL (≈ 0.993 µM), respectively. For the same compound, the “Ratio IC50/EC50” value in experiment [7] was 735; in experiment [3], 84.
For the compound `CC(=O)OC[C@H]1O[C@@H](OCCc2ccc(OC(C)=O)c(OC(C)=O)c2)[C@H](OC(C)=O)[C@@H](O[C@@H]2O[C@@H](C)[C@H](OC(C)=O)[C@@H](OC(C)=O)[C@H]2OC(C)=O)[C@@H]1OC(=O)/C=C/c1ccc(OC(C)=O)c(OC(C)=O)c1` [VERBASCOSIDE NONAACETATE], in [1] (read-out: IC50), the IC50 worked out at 33.7 µg/mL (≈ 33.6 µM).
For `CC(=O)Oc1ccc(/C=C/C(=O)OC[C@H]2O[C@@H](OCCc3ccc(OC(C)=O)c(OC(C)=O)c3)[C@H](OC(C)=O)[C@@H](O[C@@H]3O[C@@H](C)[C@H](OC(C)=O)[C@@H](OC(C)=O)[C@H]3OC(C)=O)[C@@H]2OC(C)=O)cc1OC(C)=O` [ISOVERBASCOSIDE NOAACETATE], the IC50 in [1] (read-out: IC50) was determined as 11.2 µg/mL (≈ 11.2 µM). The EC50 in [2] stood at 3.4 µg/mL (≈ 3.39 µM). The “Ratio IC50/EC50” value in experiment [3] was determined as 3.3.

These data come from ChEMBL document CHEMBL1150874, “Antiviral phenylpropanoid glycosides from the medicinal plant Markhamia lutea” (J Nat Prod, 1998).
